Test results published in paper PMC3594358 (Nature structural & molecular biology, 2013).

What was measured:
53BP1-Tudor = assay: NMR titration of 53BP1-Tudor with H4 peptide; format: binding
In short: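 0.3 mM 15N-labelled 53BP1-Tudor titrated with unlabelled H4 peptide (synthetic H4K20me2, aa 14-27) from a 15 mM stock and followed by 1H-15N HSQC. In the reverse titration, 0.5 mM 13C/15N-labelled recombinant H4KC20me2 (aa 14-27, dimethyl-lysine analogue) received unlabelled Tudor from a 5 mM stock and was followed by 1H-13C HSQC.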

53BP1 IRIF in U2OS cells = assay: 53BP1 IRIF; format: cell-based; settings: HDACi 5 hours prior to 10 Gy IR (TSA 0.5 µM), fixed 5 hours later
In short: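 U2OS cells on coverslips were fixed and permeabilized, then incubated with primary antibody against 53BP1, washed in PBST, and incubated with secondary antibody. Coverslips were mounted in DAPI-containing medium. Images were captured on the same day at equal exposure in 8-bit grayscale and analysed on unmodified images.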

H4ac = assay: ChIP-qPCR H4ac at U2OS-DSB-reporter locus; format: cell-based; settings: 0.5 μM TSA vs DMSO; DSBs induced by mCherry-LacI-FokI
In short: (§1)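 U2OS-DSB-reporter cells were given 0.5 μM TSA or DMSO, for 5 h where stated, and DSBs were induced by mCherry-LacI-FokI. Cells were formaldehyde-crosslinked, and chromatin was sonicated to 200–500 bp and immunoprecipitated overnight at 4°C with antibody to 53BP1, BRCA1 or H4ac. After washing and de-crosslinking, SYBR Green qPCR was run at reporter primer sets, quantified against diluted-input standard curves, with S.E.M. and Student t test.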

BRCA1 = assay: ChIP-qPCR BRCA1 at U2OS-DSB-reporter locus; format: cell-based; settings: 0.5 μM TSA for 5 hours vs DMSO; DSBs induced by mCherry-LacI-FokI
In short: as §1

53BP1 = assay: ChIP-qPCR 53BP1 at U2OS-DSB-reporter locus; format: cell-based; settings: 0.5 μM TSA, 5 hours before DSB induction by mCherry-LacI-FokI; locus p4
In short: as §1

[1] = test system: BRCA1 and 53BP1 at subtelomeric chromatin in 293T cells; assay: ChIP BRCA1 and 53BP1 at subtelomeric regions, TRF1-FokI; format: cell-based; settings: 293T cells expressing TRF1-FokI, TSA treatment
In short: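 293T cells were transfected with a TRF1-FokI plasmid; controls lacked TRF1-FokI. 16 h later cells were cross-linked in 1% formaldehyde for 10 min and quenched with 0.125 M glycine. Chromatin was sonicated to 200–500 bp and immunoprecipitated overnight at 4°C with BRCA1 or 53BP1 antibodies on protein A agarose. After salt/LiCl/TE washes, chromatin was de-crosslinked overnight at 65°C, then subtelomeric SYBR Green qPCR against input standard curves.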

H4K20me2 in U2OS cells = assay: Immunoblot of total H4K20me2; format: cell-based; settings: acid-eluted histones from U2OS cells, 0.5 μM TSA, 5 hours
RPA = RPA accumulation at LacI-FokI DSBs; format: cell-based; settings: U2OS-DSB-reporter cells; TSA 0.5 μM vs DMSO; 200 cells per group, at least 2 independent experiments
In short: (§2)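 U2OS cells carrying the LacI-FokI DSB reporter were grown in DMEM with 10% calf serum and siRNA-transfected, then analysed 48–72 h later. DSBs were induced with mCherry-LacI-FokI, with DMSO or 0.5 μM TSA. Coverslips were fixed, permeabilised and immunostained for RPA or Rad51, then mounted with DAPI. The mCherry signal marked the damaged area, where focus presence or intensity was scored after background subtraction per cell.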

Rad51 = Rad51 accumulation at LacI-FokI DSBs; format: cell-based; settings: U2OS-DSB-reporter cells; TSA 0.5 μM vs DMSO; 200 cells per group, at least 2 independent experiments
In short: as §2

[2] = test system: 53BP1 −/− mouse embryonic fibroblasts; assay: Metaphase spreads, radial chromosomes, 53BP1 −/− MEFs; format: cell-based; settings: TIP60 siRNA + Olaparib; 53BP1 −/− vs 53BP1 +/+ MEFs
In short: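 53BP1+/+ and 53BP1−/− MEFs were transfected with control or mouse TIP60 siRNA using RNAiMax, analysed 48–72 h later, and treated with Olaparib. Cells were arrested with 0.5 μM nocodazole for 3–4 h, swollen in 75 mM KCl, fixed on ice in 3:1 methanol/acetic acid, dropped onto slides at 55°C and Giemsa-stained. Metaphases were scored for radial chromosomes, with significance by Fisher's exact test.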

U2OS cells = assay: Survival following Olaparib; format: cell-based; settings: percentage survival
BRCA1 mutant cells = settings: ref [39],[40], cited from earlier work

For “H4K20me2: H4K20me2 peptide (aa 14-27) chemically synthesized”, the “shifts of Trp1495 side chain resonances” value (53BP1-Tudor; ^1H-^13C HSQC, 298 K, pH 7.0) was “large downfield shifts”, the “downfield shift of Trp1495 indole HN proton” value (53BP1-Tudor; ^1H-^15N HSQC, 0.3 mM ^15N-labeled 53BP1-Tudor, 298 K, 25 mM sodium phosphate, pH 7.0) was 0.8 p.p.m and the “changes in chemical shift of 53BP1-Tudor binding cage residues (Trp1495, Tyr1502, Phe1519, Asp1521, Tyr1523)” value (53BP1-Tudor; ^1H-^15N HSQC, 298 K, 25 mM sodium phosphate, pH 7.0) was “pronounced changes in chemical shift”.

In the case of `CC(/C=C/C(=O)NO)=C\[C@@H](C)C(=O)c1ccc(N(C)C)cc1` [TSA, trichostatin A], the “53BP1 IRIF” value (53BP1 IRIF in U2OS cells) was “strongly reduced”, the “H4 acetylation (H4ac)” value (H4ac) was “elevated” and the “increase in BRCA1 occupancy” value (BRCA1) was ~4 fold. For the same compound, the 53BP1 association (53BP1) was “diminished”, the “response of BRCA1 and 53BP1 at subtelomeric chromatin” value [1] was “divergent response” and the “total H4K20me2” value (H4K20me2 in U2OS cells) was “did not affect”. The “RPA accumulation at the LacI-FokI reporter after RVB1 or TIP60 knockdown” value (RPA) was “restored” and the “Rad51 accumulation at the LacI-FokI reporter after RVB1 or TIP60 knockdown” value (Rad51) was “restored”.

For “non-methylated H4K20 peptide: corresponding non-methylated peptide, control”, the “Trp1495 indole HN shift, in words” value (53BP1-Tudor; ^1H-^15N HSQC, 53BP1-Tudor titrated with non-methylated peptide, vs H4K20me2) was “markedly reduced”.

With `O=C(c1cc(Cc2n[nH]c(=O)c3ccccc23)ccc1F)N1CCN(C(=O)C2CC2)CC1` [Olaparib] the “impact of TIP60 knockdown on radial chromosome formation by 53BP1 nullizygosity” value [2] was “strongly mitigated”, the “sensitivity to Olaparib, TIP60 deficiency with accompanying 53BP1 knockdown” value (U2OS cells; TIP60 and 53BP1 siRNA) was “reversed” and the “sensitivity to Olaparib, TIP60 deficiency” value (U2OS cells; TIP60 siRNA) was “hypersensitivity”. The “sensitivity to Olaparib, BRCA1 mutation with 53BP1 nullizygosity” value (BRCA1 mutant cells; BRCA1 mutation and 53BP1 nullizygosity) was “reversed” and the “sensitivity to Olaparib, BRCA1 mutation” value (BRCA1 mutant cells; BRCA1 mutation) was “hypersensitivity”.
